Where “and” joins values, the source holds several entries; their conditions need not be identical. Equal values may be shown once. Read-outs that look alike come from different tables or passages of the source.
Legend:
[1] = test system: A2058 (BRAF mutation); test: MTT cell viability assay, A2058; type: cell-based; settings: read-out: IC50, A2058 (BRAF mutation); 24 h treatment, human cell line
How it was run: (§1)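 Cells were seeded in 96-well plates overnight, then exposed to test compound for 24 h at concentrations up to 10 μM. Growth was read by MTT as OD570. Viability was expressed relative to vehicle (0.5% DMSO) set as 100%, and IC50 was derived from this.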

[2] = test system: A375-R cells; test: ROS measurement, A375-R; type: cell-based, human; settings: 5 µM, 2 h
[3] = test system: Melanocyte (Normal cells); test: MTT cell viability assay, normal melanocytes; type: cell-based; settings: read-out: IC50, Melanocyte (Normal cells); 24 h treatment, human cells
How it was run: as §1

[4] = test system: A375 cells; test: ROS measurement, A375; type: cell-based, human; settings: A375, 5 µM, 2 h
[5] = test system: A375-R xenografts (acquired vemurafenib resistance); test: A375-R xenograft tumor model; type: in vivo, NOD/SCID mice
How it was run: (§2)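 Female NOD/SCID mice, 6 weeks old, received 3×10^6 A375-R or A2058 cells subcutaneously in the flank. Treatment began at about 50 mm³ tumour volume, with 8 mice per randomised group. Doses were PLX4032 75 mg/kg/day and test compound 20 mg/kg every two days; combination arms alternated the two, each every two days. Tumour volume (a×b²×0.5) and body weight were recorded every three days. TGI used initial-to-final volume change versus vehicle.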

[6] = test system: MeWo (No NRAS or BRAF mutation); test: MTT cell viability assay, MeWo; type: cell-based; settings: read-out: IC50, MeWo (No NRAS or BRAF mutation); 24 h treatment, human cell line
How it was run: as §1

[7] = test system: B16-F10 (NRAS mutation); test: MTT cell viability assay, B16-F10; type: cell-based; settings: read-out: IC50, B16-F10 (NRAS mutation); 24 h treatment, mouse cell line
How it was run: as §1

[8] = test system: SK-MEL-2 (NRAS mutation); test: MTT cell viability assay, SK-MEL-2; type: cell-based; settings: read-out: IC50, SK-MEL-2 (NRAS mutation); 24 h treatment, human cell line
How it was run: as §1

[9] = test system: A375 cells; test: Colony formation assay, A375; type: cell-based, human; settings: for inhibition of colony formation: 21 days
How it was run: (§3)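 A375 or A375-R cells were grown in 24-well plates with treatment for 21 days, with drug-containing medium renewed every three days. Colonies were stained with 0.1% crystal violet in PBS. Dye was extracted with 20% acetic acid and absorbance read at 595 nm. Values are colony formation relative to control, n = 4.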

[10] = test system: A375 xenografts; test: A375 xenograft tumor model; type: in vivo, NOD/SCID mice
How it was run: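 A375 cells (3×10^6) were injected subcutaneously into the flanks of 6-week-old female NOD/SCID mice. At about 50 mm³, mice were randomised, n = 8 per group. Dosing was PLX4032 20 mg/kg/day and test compound 20 mg/kg every two days. Combination arms alternated test compound (20 mg/kg every four days) with PLX4032 (20 mg/kg every two days). Volume (a×b²×0.5) was measured every three days. Tumours were dissected and weighed. TGI compared volume change with vehicle.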

[11] = test system: A375-R cells; test: Cell cycle analysis, A375-R; type: cell-based, human
How it was run: (§4)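 Cells were synchronised in medium with 1% FBS for 12 h, then given fresh 10% FBS medium with vehicle or test compound for 24 h. Adherent and floating cells were pooled, fixed overnight in ice-cold 70% ethanol at 4°C, and stained with propidium iodide/RNase A for 30 min at room temperature in the dark. Cells were then analysed by flow cytometry.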

[12] = test system: A375 cells; test: Cell cycle analysis, A375; type: cell-based, human; settings: A375, 24 h
How it was run: as §4

[13] = test system: A375 cells; test: Apoptosis detection; type: cell-based, human; settings: A375, 72 h
How it was run: (§5)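 Cells were seeded in 6-well plates and exposed to vehicle or test compound for 72 h. Apoptotic cells were scored by Annexin V-FITC plus propidium iodide double staining and flow cytometry.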

[14] = test system: A375-R cells; test: Colony formation assay, A375-R; type: cell-based, human; settings: 21 days
How it was run: as §3

[15] = test system: A375 (BRAF mutation); test: MTT cell viability assay, A375; type: cell-based, human
[16] = test system: A375-R cells (acquired vemurafenib resistance); test: MTT cell viability assay, A375-R; type: cell-based, human
[17] = test system: metastatic melanoma; settings: cited from earlier work
[18] = test system: A375-R cells; test: Apoptosis detection, A375-R; type: cell-based, human
How it was run: as §5

[19] = test system: A2058 xenografts (intrinsic vemurafenib resistance); test: A2058 xenograft tumor model; type: in vivo, NOD/SCID mice; settings: 75 mg/kg/day, 24 doses in total
How it was run: as §2

[20] = 20 mg/kg/every two days, 12 doses in total
[21] = read-out: IC50, A375 (BRAF mutation), 24 h treatment, human cell line
[22] = 20 mg/kg/day, 24 doses in total

IC50 [7]	IC50 [8]	IC50 [15, 21]	SMILES	IC50 [1]	IC50 [3]	IC50 [6]	also measured
> 10 µM	> 10 µM	> 10 µM	C=C1C(=O)OC2CC3=C[C@@H](C/C(C)=C/C(O)[C@H]12)OC3=O (stereo partly shown) [DETD-3]	> 10 µM	> 10 µM	> 10 µM	
4.7 ± 0.03 µM	7.8 ± 0.14 µM	4.1 ± 0.15 µM	C=C1C(=O)OC2CC3=C[C@@H](C/C(C)=C/C(OC(=O)/C(C)=C/CC)[C@H]12)OC3=O (stereo partly shown) [DETD-5]	5.8 ± 0.08 µM	> 10 µM	> 10 µM	
7.1 ± 0.09 µM	> 10 µM	> 10 µM	C=C1C(=O)OC2CC3=C[C@@H](C/C(C)=C/C(OC(=O)C(C)CC)[C@H]12)OC3=O (stereo partly shown) [DETD-13]	> 10 µM	> 10 µM	> 10 µM	
7.8 ± 0.28 µM	> 10 µM	> 10 µM	C=C(CC)C(=O)OC1/C=C(\C)C[C@@H]2C=C(CC3OC(=O)C(=C)[C@@H]13)C(=O)O2 (stereo partly shown) [DETD-19]	> 10 µM	> 10 µM	> 10 µM	
> 10 µM	> 10 µM	> 10 µM	C=C1C(=O)OC2CC3=C[C@@H](C/C(C)=C/C(OC(=O)/C=C/C)[C@H]12)OC3=O (stereo partly shown) [DETD-24]	> 10 µM	> 10 µM	> 10 µM	
2.9 ± 0.78 µM	> 10 µM	4.3 ± 0.62 µM	C=C1C(=O)OC2CC3=C[C@@H](C/C(C)=C/C(OC(=O)c4ccccc4)[C@H]12)OC3=O (stereo partly shown) [DETD-31]	> 10 µM	> 10 µM	> 10 µM	
2.2 ± 0.29 µM	5.9 ± 0.2 µM	2.9 ± 0.26 µM	C=C1C(=O)OC2CC3=C[C@@H](C/C(C)=C/C(OC(=O)c4ccc(C)cc4)[C@H]12)OC3=O (stereo partly shown) [DETD-33]	4.2 ± 0.09 µM	> 10 µM	6.7 ± 0.22 µM	
			CC(=O)N[C@@H](CS)C(=O)O [NAC, N-acetyl-L-cysteine, reference compound]				effect on A375 cell viability ([15]; 5 mM alone): did not affect; effect on A375-R cell viability ([16]; 5 mM alone): did not affect
			CCCS(=O)(=O)Nc1ccc(F)c(C(=O)c2c[nH]c3ncc(-c4ccc(Cl)cc4)cc23)c1F [PLX4032, vemurafenib, reference compound]				anti-tumor activity ([5]; A375-R xenograft, 75 mg/kg/day, 24 doses in total): no anti-tumor activity; inhibition at 0.1 µM ([9]; Homo sapiens, A-375, 504 h, read-out: inhibition of colony formation): 55%; average time to relapse after therapy ([17]; melanoma patients): ≤ 7 months; reduction of tumor mass [10, 22]: 71.9%; tumor growth inhibition (TGI) [10, 22]: 87.4%; apoptosis [18]: no effect; effect on cell-cycle distribution [11]: no effect; effect on cell-cycle distribution [12]: G1-phase cell-cycle arrest; apoptosis [13]: 10.4%; anti-tumor activity [19]: no anti-tumor activity; effect on colony formation of A375-R cells [14]: no inhibitory effect; IC50 ([15]; Homo sapiens, A-375, 72 h, read-out: IC50 on A375 cells): 0.07 µM; IC50 ([16]; Homo sapiens, 72 h, read-out: IC50 on A375-R cells): 7.34 µM; fold less sensitive, A375-R compared to parental cell line ([16]; IC50 A375-R vs A375): 100 fold
			CN(C)/N=N/c1[nH]cnc1C(N)=O [dacarbazine]				complete response ([17]; metastatic melanoma): less than 5%

SMILES	IC50 [7]	IC50 [8]	IC50 [15, 21]	IC50 [1]	IC50 [3]	IC50 [6]	also measured
C=C(C)C(=O)O[C@H]1CC2=C[C@@H](C/C(C)=C/[C@H]3OC(=O)C(=C)[C@H]13)OC2=O [DET, deoxyelephantopin]	6 ± 0.13 µM	> 10 µM	6 µM and 5.9 µM	> 10 µM	> 10 µM	> 10 µM	increase of ROS level [2]: more than 2 fold; increase of ROS level [4]: more than 2 fold; tumor growth inhibition (TGI) ([5]; A375-R, 20 mg/kg/every two days, 12 doses in total): 31.2%; inhibition of colony formation ([9]; 1 µM): 38%; inhibition of colony formation ([9]; 2.5 µM): 65%; inhibition of colony formation ([9]; 5 µM): 91%; reduction of tumor mass [10, 20]: 47.5%; tumor growth inhibition (TGI) [10, 20]: 71.0%; effect on cell-cycle distribution [11]: G2/M-phase cell-cycle arrest; effect on cell-cycle distribution [12]: induced G2/M-phase arrest; apoptosis [13]: ≤ 67.8%; effect on colony formation of A375-R cells [14]: inhibited colony formation; inhibition of A375 cell viability ([15]; 2 µM, 72 h): 55%; inhibition of A375-R cell viability ([16]; 2 µM, 72 h): 65%
C=C1C(=O)OC2CC3=C[C@@H](C/C(C)=C/C(OC(C)=O)[C@H]12)OC3=O (stereo partly shown) [DETD-17]	> 10 µM	> 10 µM	> 10 µM	> 10 µM	> 10 µM	> 10 µM	
C=C1C(=O)OC2CC3=C[C@@H](C/C(C)=C/C(OC(=O)Cc4ccccc4)[C@H]12)OC3=O (stereo partly shown) [DETD-43]	7.4 ± 0.48 µM	8.2 ± 0.27 µM	3.6 ± 0.25 µM	8.7 ± 0.33 µM	> 10 µM	> 10 µM	
